Measured values: ChEMBL document CHEMBL4130438, “6,7-Seco-ent-Kauranoids Derived from Oridonin as Potential Anticancer Agents” (J Nat Prod, 2017)
The source made the active and inactive calls. The calls are words filed in the database; no cut-off is given here.

Experiments:
[1] = system: MCF7; assay: Induction of apoptosis in human MCF7 cells assessed as late apoptotic cells at 2 uM after 24 hrs by Annexin-V FITC/propidium iodide staining based flow cytometry (reference value: 0.290%); format: functional
[2] = system: MCF7; assay: Inhibition of colony formation in human MCF7 cells up to 600 nM incubated for 24 hrs followed by removal of media measured after 10 days by crystal violet staining based microscopy; format: functional, cell-based
Method in brief: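 300 MCF-7 cells per well plated and incubated overnight, then exposed for 24 h to graded concentrations in DMSO (DMSO-only control). Medium removed and cells grown 10 days. Fixed in methanol 15 min, stained with 0.1% crystal violet 15 min; colonies of >50 cells counted. At least three independent experiments.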

[3] = system: MCF7; assay: Cell cycle arrest in human MCF7 cells assessed as accumulation at G2/M phase at 0.50 uM after 48 hrs by propidium iodide staining based flow cytometry (reference value: 12.72%); format: functional
[4] = system: MCF7; assay: Induction of apoptosis in human MCF7 cells assessed as decrease in p53 expression level after 48 hrs by Western blot analysis; format: functional, cell-based
Method in brief: (§1)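 MCF-7 cells treated 48 h with 0, 0.5, 1.0, 2.0 or 4.0 μM, then lysed on ice. 20 μg protein per lane run on 8–12% SDS-PAGE and transferred to PVDF. Probed overnight at 4 °C for caspase-3, pro-caspase-3, Bax, Bcl-2, p-ERK and p53, with fluorescent secondary antibodies. Densities normalised to β-actin; three independent experiments.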

[5] = system: MCF7; assay: Induction of apoptosis in human MCF7 cells assessed as necrotic cells at 2 uM after 24 hrs by Annexin-V FITC/propidium iodide staining based flow cytometry (reference value: 0.610%); format: functional
[6] = system: Mus musculus; assay: Toxicity in ICR mouse xenografted with […] cells assessed as effect on body weight loss at 10 to 20 mg/kg, iv qd administered for 14 consecutive days; format: organism-based; details: in vivo
Method in brief: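 Male ICR mice, five weeks old, implanted s.c. in the right flank with 1 × 10^6 H22 cells. After 7 days, randomised into groups of eight. Given i.v. once daily for 14 days, 10 or 20 mg/kg in 10% DMF/2% poloxamer/88% saline; negative controls received 0.9% saline i.v., positive control 20 mg/kg oridonin. Body weight and tumour volume (L × W²/2) recorded every 2 days. Tumours excised and weighed at sacrifice; inhibition (%) = (1 − treated/control mean tumour weight) × 100.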

[7] = system: K562; assay: Antiproliferative activity against human K562 cells after 72 hrs by MTT assay; format: functional, cell-based; details: K562, 72 h
Method in brief: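 Cells pre-incubated 24 h at 37 °C, 5% CO2 in 96-well plates, then exposed to a range of compound concentrations (DMSO ≤0.25%) for 72 h. Viable cells read by MTT colour at 570 nm. Performed in quadruplicate, repeated three times. IC50 reported as means ± SD, n = 3.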

[8] = system: MCF7; assay: Induction of apoptosis in human MCF7 cells assessed as viable cells at 1 uM after 24 hrs by Annexin-V FITC/propidium iodide staining based flow cytometry (reference value: 97.5%); format: functional; details: MCF7, 24 h, read-out: Activity
[9] = system: MCF7; assay: Induction of apoptosis in human MCF7 cells assessed as increase in Bax expression level after 48 hrs by Western blot analysis; format: functional, cell-based
[10] = system: MCF7; assay: Induction of apoptosis in human MCF7 cells assessed as necrotic cells at 0.25 uM after 24 hrs by Annexin-V FITC/propidium iodide staining based flow cytometry (reference value: 0.610%); format: functional
[11] = system: MCF7; assay: Induction of apoptosis in human MCF7 cells assessed as viable cells at 2 uM after 24 hrs by Annexin-V FITC/propidium iodide staining based flow cytometry (reference value: 97.5%); format: functional; details: MCF7, 24 h, read-out: Activity
[12] = system: MCF7; assay: Induction of apoptosis in human MCF7 cells assessed as early apoptotic cells at 0.50 uM after 24 hrs by Annexin-V FITC/propidium iodide staining based flow cytometry (reference value: 1.60%); format: functional
[13] = system: Bel-7402; assay: Cytotoxicity against human Bel7402 cells assessed as decrease in cell viability after 24 hrs by LDH release assay; format: functional, cell-based
Method in brief: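 MCF-7 and Bel-7402 cells seeded at ~5 × 10^3 per well for 24 h, then exposed to compounds. LDH released into the medium measured with CytoTox-ONE reagent (10 min, ambient temperature) followed by stop solution. Fluorescence read at ex 560/em 590 nm.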

[14] = species on record: Homo sapiens; assay: Antiproliferative activity against human KB/CP4 cells after 48 hrs by MTT assay; format: functional, cell-based
[15] = system: MCF7; assay: Induction of apoptosis in human MCF7 cells assessed as increase in ERK phosphorylation after 48 hrs by Western blot analysis; format: functional, cell-based
[16] = system: MCF7; assay: Cell cycle arrest in human MCF7 cells assessed as accumulation at S phase at 2 uM after 48 hrs by propidium iodide staining based flow cytometry (reference value: 17.01%); format: functional
[17] = system: MCF7; assay: Cell cycle arrest in human MCF7 cells assessed as accumulation at G1 phase at 0.50 uM after 48 hrs by propidium iodide staining based flow cytometry (reference value: 70.27%); format: functional
[18] = system: MCF7; assay: Induction of apoptosis in human MCF7 cells assessed as necrotic cells at 1 uM after 24 hrs by Annexin-V FITC/propidium iodide staining based flow cytometry (reference value: 0.610%); format: functional
[19] = system: MCF7; assay: Cell cycle arrest in human MCF7 cells assessed as accumulation at G2/M phase after 48 hrs by propidium iodide staining based flow cytometry; format: functional
[20] = system: MCF7; assay: Induction of apoptosis in human MCF7 cells after 24 hrs by Annexin-V FITC/propidium iodide staining based flow cytometry; format: functional, cell-based
[21] = system: MCF7; assay: Cell cycle arrest in human MCF7 cells assessed as accumulation at G2/M phase at 1 uM after 48 hrs by propidium iodide staining based flow cytometry (reference value: 12.72%); format: functional
[22] = system: MCF7; assay: Cell cycle arrest in human MCF7 cells assessed as accumulation at G2/M phase at 2 uM after 48 hrs by propidium iodide staining based flow cytometry (reference value: 12.72%); format: functional
[23] = system: MCF7; assay: Cell cycle arrest in human MCF7 cells assessed as accumulation at S phase at 0.50 uM after 48 hrs by propidium iodide staining based flow cytometry (reference value: 17.01%); format: functional
[24] = system: MCF7; assay: Induction of apoptosis in human MCF7 cells assessed as viable cells at 0.25 uM after 24 hrs by Annexin-V FITC/propidium iodide staining based flow cytometry (reference value: 97.5%); format: functional; details: MCF7, 24 h, read-out: Activity
[25] = system: MCF7; assay: Induction of apoptosis in human MCF7 cells assessed as late apoptotic cells at 1 uM after 24 hrs by Annexin-V FITC/propidium iodide staining based flow cytometry (reference value: 0.290%); format: functional
[26] = system: MCF7; assay: Induction of apoptosis in human MCF7 cells assessed as early apoptotic cells at 2 uM after 24 hrs by Annexin-V FITC/propidium iodide staining based flow cytometry (reference value: 1.60%); format: functional
[27] = system: MCF7; assay: Cell cycle arrest in human MCF7 cells assessed as accumulation at G1 phase at 1 uM after 48 hrs by propidium iodide staining based flow cytometry (reference value: 70.27%); format: functional
[28] = system: MCF7; assay: Induction of apoptosis in human MCF7 cells assessed as viable cells at 0.50 uM after 24 hrs by Annexin-V FITC/propidium iodide staining based flow cytometry (reference value: 97.5%); format: functional; details: MCF7, 24 h, read-out: Activity
[29] = system: MCF7; assay: Induction of apoptosis in human MCF7 cells assessed as decrease in Bcl2 expression level after 48 hrs by Western blot analysis; format: functional, cell-based; method in brief: as §1

C=C1C(=O)[C@@]23C(=O)OC[C@]4(C=CCC(C)(C)[C@H]4C=O)[C@@H]2CC[C@@H]1[C@H]3OC(=O)c1ccc(F)cc1 was tested, and the Activity [1] was 24.7%, the inhibition [2] was “Active” and the Activity [3] was 19.47%. The Activity [4] was “Dose-dependent effect”, the Activity [5] was 2.74% and the Activity [6] was “Non-Toxic”. For the same molecule, the IC50 [7] was 690 nM, the viability at 1 µM [8] was 72% and the Activity [9] was “Dose-dependent effect”. For the same molecule, the Activity [10] was 0.649%, the viability at 2 µM [11] was 58.6% and the Activity [12] was 9.75%. The Activity [13] was “inactive”, the Activity [14] was “Active” and the Activity [15] was “Dose-dependent effect”. It also gave an Activity [16] of 17.71%, an Activity [17] of 64.82% and an Activity [18] of 1.93%. The Activity [19] was “Dose-dependent effect”, the Activity [20] was “Dose-dependent effect” and the Activity [21] was 21.23%. It also gave an Activity [22] of 24.8%, an Activity [23] of 15.71% and a viability at 0.25 µM [24] of 87.2%. For the same molecule, the Activity [25] was 15.9%, the Activity [26] was 14% and the Activity [27] was 63.35%. The viability at 0.5 µM [28] was 81.7% and the Activity [29] was “Dose-dependent effect”.
